This is a sample that favours compounds with a hit; in the whole collection about 2.1% have one here.
Pf gametocyte: late stage P. falciparum gametocyte viability inhibitors, primary screen, ATP luminescence, HTS. P. falciparum stage V gametocytes, 24 h. inhibition, % at 10.9 µM. 0.065% of 150,000 active. AID 743093, 2013;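 active = inhibition above the mean plus 3 SD of compounds within the control limits, set per campaign, cut at about 38% in these data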
L929 necroptosis: inhibitors of zVAD-triggered necroptosis, primary screen, L929 cells; L929 zVAD necroptosis rescue, ATP luminescence, 24 h; with zVAD 60 µM; viability rescue, % at 10 µM; 0.38% of 220,000 active;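 active = activation, scaled between plate controls, above about 75%, limit read from the data; inactive = activation under that limit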
RBBP9 inh: human RBBP9 inhibitors, primary screen, biochemical, fluorescence polarization, FP-Rh probe, HTS | 0.2% of 220,000 active | Serine hydrolase RBBP9 (Homo sapiens), O75884 | inhibition, % at 7.94 µM | recombinant RBBP9;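 active = inhibition above the campaign mean of all tested compounds plus 3 SD, cut at about 14% in these data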
Target sequence (O75884 whole entry, looked up): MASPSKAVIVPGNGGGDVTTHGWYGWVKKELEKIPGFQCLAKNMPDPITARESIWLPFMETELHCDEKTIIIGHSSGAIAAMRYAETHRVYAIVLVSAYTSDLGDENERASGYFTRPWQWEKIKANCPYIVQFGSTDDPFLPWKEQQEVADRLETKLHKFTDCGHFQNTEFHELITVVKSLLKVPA
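Material: RBBP9 protein. Amount: RBBP9 at 2.5 µM in dispensed solution, before mixing. Schedule: 30 min then 45 min, 25 °C. Medium: Tris buffer pH 8.0, NaCl, Pluronic. Measured by: fluorescence polarization. Measure: percent inhibition from mP, scaled between DMSO and no-protein wells. Replication: one well per compound.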
m-calpain inh: inhibitors of pig calpain II, primary screen, biochemical, fluorogenic peptide substrate, 1536-well; purified calpain II, 30 min; inhibition, % at 16 µM; 0.37% of 220,000 active;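 active = inhibition above about 50%, limit read from the data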
TNF death inh: inhibitors of TNF-alpha triggered necroptosis, primary screen, cell-based, Jurkat FADD-/-, single concentration; Jurkat FADD-/- TNF necroptosis rescue, ATP luminescence, 24 h; 0 = TNF only, 100 = no-TNF cells; activation (protection from cell death), % at 10 µM; 0.068% of 220,000 active; AID 463075, 2010;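 active = activation, meaning protection from cell death, of at least 50% relative to plate controls; inactive = activation below 50%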;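 note: necroptosis triggered by 40 ng/mL TNF-alpha added together with compound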
Wee1 degr inh: Wee1 degradation inhibitors, primary screen, cell-based, HeLa, Wee1K328M-luciferase, luminescence | Wee1-like protein kinase (Homo sapiens), P30291 | HeLa Luc-Wee1K328M stability; 100% = proteasome inhibitor MG132 effect | reporter increase, % at 5 µM | 1.2% of 220,000 active;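 active = activation above the mean of all tested compounds plus 3 SD, set per screening run, cut at about 8.8% in these data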;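 note: cells exposed to compound for 20 h before luminescence read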
Wee1 stab conf: Wee1 degradation inhibitors, confirmation, cell-based, HeLa, Wee1K328M-luciferase, luminescence, triplicate | shares compounds with Wee1 degr inh | HeLa Luc-Wee1K328M degradation; vehicle 0%, proteasome-blocked wells 100% | activation, % at 5 µM | 4% of 1,100 active | AID 1410, 2008; in the data active = activation above about 8.9%
Of the large screens only hits and unclear results are named; the others gave an inactive call (follow-up assays come after a bar, where shown).

CN(C)c1nc(N)nc(-c2nc3ccccc3s2)n1	Wee1 degr inh 12 | Wee1 stab conf inactive
CCC(C)[C@H](NC(=O)NCC1CCCO1)C(=O)OC (stereo partly drawn)	none (no result: Pf gametocyte)
CCc1nnc(NC(=O)CCc2c[nH]c3ccccc23)s1	Wee1 degr inh 15 | Wee1 stab conf inactive
Cc1ccc(NC(=O)c2scc3c2CCCC3)cc1	Wee1 degr inh 11.7 | Wee1 stab conf inactive
CCOc1ccccc1NC(=O)Nc1ccon1	none
CN1N=C(C(=O)N2CCc3c([nH]c4ccccc34)C2c2ccccc2Cl)CCC1=O (stereo not drawn)	Wee1 degr inh 12 | Wee1 stab conf inactive
Cc1cc(O)c(-c2cc(C(=O)Nc3cccnc3)[nH]n2)cc1C	Wee1 degr inh 17.6 | Wee1 stab conf inactive
COc1cccc(C2=CC(c3ccc(N(C)C)cc3)n3nnnc3N2)c1 (stereo not drawn)	none
Cc1nnc(SCC(=O)NCc2ccc(F)cc2)[nH]c1=O	Wee1 degr inh 11 | Wee1 stab conf inactive
CCCCN(C)C(=O)c1cc2cc3ccc(OC)cc3nc2s1	none
CC(C)CC(=O)NC(c1ccccc1Cl)c1c(O)ccc2ccccc12 (stereo not drawn)	Wee1 degr inh 20.8 (no result: Pf gametocyte) | Wee1 stab conf inactive
Cc1ncoc1C(=O)Nc1ncc([N+](=O)[O-])s1	Wee1 degr inh 14 | Wee1 stab conf inactive
CC(C)OCCCNC(=O)C(C)Oc1ccccc1 (stereo not drawn)	none (no result: Pf gametocyte)
O=C1N=C(N2CCCC2C(=O)O)S/C1=C\c1ccco1 (stereo not drawn)	Wee1 degr inh 12.9 | Wee1 stab conf inactive
COc1ccc(Cc2nc(-c3cccs3)no2)cc1	Wee1 degr inh 8.9
COC(=O)c1cccc(NC(=O)c2cnn(C)c2)c1	none (no result: L929 necroptosis, RBBP9 inh, m-calpain inh, TNF death inh, Wee1 degr inh)
Cc1ccc(/C=C/C(=O)NC2CCS(=O)(=O)C2)cc1 (stereo not drawn)	none
Clc1ccc(Cn2ncc3c(N4CCCC4)ncnc32)cc1	Wee1 degr inh 16.5 | Wee1 stab conf inactive
COc1cccc(/C(N)=N/OC(=O)Cc2ccccc2[N+](=O)[O-])c1	none
CCOC(=O)c1nnn(-c2nonc2N)c1-c1ccc(Br)cc1	Wee1 degr inh 9.5
CCCC(=O)OCC(=O)c1[nH]c(C)c(C(C)=O)c1C	none (no result: Pf gametocyte)
CCN(CC)C(=O)c1c(-c2ccccc2)oc2ccc(OC)cc12	Wee1 degr inh 17 (no result: L929 necroptosis) | Wee1 stab conf inactive
CCCCCCCCCn1c2c(c(=N)c3c1CCC3)CCCC2	m-calpain inh 57.9, Wee1 degr inh 11.4 (no result: Pf gametocyte) | Wee1 stab conf inactive
O=[N+]([O-])c1ccccc1CNc1ccc(F)c(Cl)c1	none
COc1ccc(C(=O)c2ccccc2)cc1	none
Cc1csc2c(N3CCN(C(=O)Nc4ccccc4)CC3)ncnc12	none
CCOC(=O)/C(=C\c1cccc(O)c1)c1nc2sc(C)c(C)c2c(=O)[nH]1	none
COc1cccc(CC2(CO)CCN(Cc3ccc(NC(C)=O)cc3)CC2)c1	Wee1 degr inh 22 (no result: Pf gametocyte) | Wee1 stab conf inactive
O=C(O)CCCNC(=O)/C(=C\C=C\c1ccccc1)NC(=O)c1ccccc1Cl	none
CN(C)c1ccc(-c2nnc(-c3ccccc3F)o2)cc1	none (no result: L929 necroptosis, RBBP9 inh, m-calpain inh, TNF death inh, Wee1 degr inh)
Cc1nc2ccccc2n1CC(=O)OCC(=O)NC1CC1	none
CC(C)OCCCNC(=O)Nc1cccc2ccccc12	Wee1 degr inh 13.1 | Wee1 stab conf inactive
Cc1nn2cc(-c3ccc(Cl)cc3)nc2s1	Wee1 degr inh 13.8 | Wee1 stab conf inactive
CCC(C(=O)Nc1nccs1)c1ccccc1 (stereo not drawn)	Wee1 degr inh 17.4 (no result: Pf gametocyte) | Wee1 stab conf inactive
CCn1c(CSc2nc(C)cc(C)n2)nnc1SCC(=O)N1CCCc2ccccc21	Wee1 degr inh 14.0 | Wee1 stab conf inactive
CC(C)CCNC(=O)[C@H](CC(C)C)NC(=O)[C@H]1O[C@@H]1C(=O)O	m-calpain inh 100 (no result: Pf gametocyte)
CC(OCCN1CCCC1)(c1ccc(F)cc1)c1ccc(F)cc1	none
CC(C)CCNC(=O)C(=O)Nc1ccccc1	none
COc1ccc(-c2cc(=Nc3ccc(C)cc3)c3ccccc3o2)cc1	none (no result: Pf gametocyte)
CC1(C)CC2CC(C)(CN2C(=O)COC(=O)CNC(=O)c2ccc(Cl)c(Cl)c2)C1 (stereo not drawn)	Wee1 degr inh 11
C/C(=N\NC(=O)c1c(Br)cnn1C)c1ccc(NC(=O)c2ccc(F)cc2)cc1	none
CC1CCN(S(=O)(=O)c2cn(CC(=O)N3CC(C)CC(C)C3)c(=O)c3ccccc23)CC1 (stereo not drawn)	none (no result: Pf gametocyte, L929 necroptosis)
O=C(NCCCn1ccnc1)/C(=C\c1cccnc1)NC(=O)c1ccccc1F	Wee1 degr inh 21 | Wee1 stab conf inactive
COC(CNC(=O)c1ccc2nc(-c3cccs3)c(-c3cccs3)nc2c1)OC	Wee1 degr inh 11.7 | Wee1 stab conf inactive
O=C(Nc1nc2c(F)cc(F)cc2s1)C1CC(=O)N(Cc2ccco2)C1 (stereo not drawn)	none
COc1cccc(Nc2ncc(C#N)c(N)n2)c1	none
COc1ccc(N2CCN(c3oc(COc4ccccc4Cl)nc3C#N)CC2)cc1	Wee1 degr inh 9.6
O=C(CN1C(=O)NC(CCc2ccccc2)C1=O)NC1CC1 (stereo not drawn)	Wee1 degr inh 10.7
Cc1nc2ccc(F)cc2cc1C(=O)Nc1ccc(Cl)c(Cl)c1	Wee1 degr inh 14.8 | Wee1 stab conf inactive
CC(C)(C)NC(=O)/C(=C/c1ccccc1F)NC(=O)c1ccc([N+](=O)[O-])cc1	Wee1 degr inh 15 | Wee1 stab conf inactive
Cc1cccc(C(=O)NC2=NCCS2)c1	Wee1 degr inh 33.0 | Wee1 stab conf inactive
Cc1nnc(SCC(=O)Nc2nsc(-c3ccc(C(C)(C)C)cc3)n2)s1	Wee1 degr inh 18.2 (no result: Pf gametocyte) | Wee1 stab conf inactive
O=S(=O)(c1cccs1)N1CCN(CC(O)COc2cc(Cl)ccc2Cl)CC1 (stereo not drawn)	none (no result: Pf gametocyte)
Cc1nc(NC(=O)c2ccc(Br)o2)sc1C	Wee1 degr inh 11.3 | Wee1 stab conf inactive
C/C(=N\NC(=O)c1nc2ccccn2c1C)c1ccc2c(c1)OCO2	Wee1 degr inh 12 (no result: Pf gametocyte) | Wee1 stab conf inactive
